Test results taken from ChEMBL document CHEMBL1152562, “Design, synthesis and evaluation of flavonoid derivatives as potent AChE inhibitors” (Bioorg Med Chem, 2009).

Assays:
[1] = molecular target: T1, Acetylcholinesterase (Rattus norvegicus, UniProt P37136); assay: Inhibition of AChE in rat cortex after 15 mins by modified Ellman's method
T1 sequence (P37136 whole entry): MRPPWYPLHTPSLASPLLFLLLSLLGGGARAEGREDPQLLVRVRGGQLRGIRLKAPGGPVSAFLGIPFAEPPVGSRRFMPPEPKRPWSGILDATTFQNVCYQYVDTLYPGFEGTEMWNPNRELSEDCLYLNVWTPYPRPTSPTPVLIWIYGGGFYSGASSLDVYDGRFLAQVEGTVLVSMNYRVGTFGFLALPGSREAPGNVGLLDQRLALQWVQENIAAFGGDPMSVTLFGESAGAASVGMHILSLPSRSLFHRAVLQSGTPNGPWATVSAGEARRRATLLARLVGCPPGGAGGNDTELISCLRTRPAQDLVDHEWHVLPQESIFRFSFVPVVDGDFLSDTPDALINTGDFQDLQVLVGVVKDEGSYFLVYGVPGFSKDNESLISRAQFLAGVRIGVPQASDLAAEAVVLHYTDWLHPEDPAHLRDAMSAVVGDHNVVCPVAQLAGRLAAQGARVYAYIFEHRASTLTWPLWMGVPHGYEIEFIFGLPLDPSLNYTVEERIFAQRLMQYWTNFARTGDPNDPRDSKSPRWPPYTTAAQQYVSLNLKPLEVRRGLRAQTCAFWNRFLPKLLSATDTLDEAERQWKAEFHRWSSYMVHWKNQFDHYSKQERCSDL

[2] = molecular target: Butyrylcholinesterase (Rattus norvegicus, UniProt Q9JKC1); assay: Inhibition of BChE in rat serum after 15 mins by modified Ellman's method; format: cell-free
How it was run: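 Enzyme source was rat serum. Substrate butyrylthiocholine iodide 0.4 mmol/L in sodium phosphate buffer ([…]). Serum was incubated with the test compound at several concentrations at 37 °C for 15 min. Activity was read spectrophotometrically by a modified Ellman method, with IC50 derived from the concentration series.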

Butyrylcholinesterase, sequence (Q9JKC1 whole entry): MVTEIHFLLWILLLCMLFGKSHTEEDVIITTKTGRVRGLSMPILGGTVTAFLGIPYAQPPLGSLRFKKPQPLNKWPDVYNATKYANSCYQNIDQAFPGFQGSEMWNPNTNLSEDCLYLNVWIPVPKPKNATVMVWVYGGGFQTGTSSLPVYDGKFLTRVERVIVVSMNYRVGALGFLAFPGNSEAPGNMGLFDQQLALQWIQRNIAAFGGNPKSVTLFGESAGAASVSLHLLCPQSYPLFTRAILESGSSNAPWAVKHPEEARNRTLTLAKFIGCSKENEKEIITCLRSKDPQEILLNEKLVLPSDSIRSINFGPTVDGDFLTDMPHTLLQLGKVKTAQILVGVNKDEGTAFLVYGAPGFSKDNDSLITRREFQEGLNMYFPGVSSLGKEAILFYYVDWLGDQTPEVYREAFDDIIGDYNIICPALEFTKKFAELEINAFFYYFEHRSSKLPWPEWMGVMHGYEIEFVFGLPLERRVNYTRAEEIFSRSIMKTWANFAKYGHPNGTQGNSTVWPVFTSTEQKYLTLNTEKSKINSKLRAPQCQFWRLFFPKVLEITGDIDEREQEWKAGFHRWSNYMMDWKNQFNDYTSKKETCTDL

In the case of `COc1cc2oc(-c3ccc(CN4CCCC4)cc3)cc(=O)c2cc1OC`, the IC50 [1] is reported as 0.055 µM and the IC50 [2] is reported as 89.7 µM.

For `CCN(C)Cc1ccc(/C=C/C(=O)c2cc(OC)c(OC)cc2O)cc1`, the IC50 [1] was 0.126 µM and the IC50 [2] was over 100 µM.

`CCN(CC)Cc1ccc(/C=C/C(=O)c2cc(OC)c(OC)cc2O)cc1` showed an IC50 [1] of 0.103 µM and an IC50 [2] of over 100 µM.

Molecule `CCN(CC)Cc1cccc(/C=C/C(=O)c2cc(OC)c(OC)cc2O)c1` has an IC50 [1] of 1.61 µM and an IC50 [2] of over 100 µM.

With `COc1cc(O)c(C(=O)/C=C/c2ccc(CN3CCCC3)cc2)cc1OC` the IC50 [1] was 0.037 µM and the IC50 [2] was over 100 µM.

Work on `COc1cc(O)c(C(=O)/C=C/c2cccc(CN3CCCC3)c2)cc1OC` yielded an IC50 [1] of 0.047 µM and an IC50 [2] of 77.3 µM.

`COc1cc(O)c(C(=O)/C=C/c2ccc(CN3CCCCC3)cc2)cc1OC` gave an IC50 [1] of 0.122 µM and an IC50 [2] of over 100 µM.

With `CCN(C)Cc1ccc(-c2cc(=O)c3cc(OC)c(OC)cc3o2)cc1` the IC50 [1] was 0.336 µM and the IC50 [2] was over 100 µM.

With `CCN(CC)Cc1ccc(-c2cc(=O)c3cc(OC)c(OC)cc3o2)cc1` the IC50 [1] was 0.639 µM and the IC50 [2] was 64.6 µM.

For `CCN(CC)Cc1cccc(-c2cc(=O)c3cc(OC)c(OC)cc3o2)c1`, the IC50 [1] was 5.99 µM and the IC50 [2] was over 100 µM.

In the case of `COc1cc2oc(-c3cccc(CN4CCCC4)c3)cc(=O)c2cc1OC`, the IC50 [1] is reported as 0.704 µM and the IC50 [2] is reported as over 100 µM.

Molecule `COc1cc2oc(-c3ccc(CN4CCCCC4)cc3)cc(=O)c2cc1OC` has an IC50 [1] of 0.034 µM and an IC50 [2] of 75.2 µM.

`CCN(C)Cc1ccc(C2CC(=O)c3cc(OC)c(OC)cc3O2)cc1` (stereo not drawn) gave an IC50 [1] of 4.67 µM and an IC50 [2] of over 100 µM.

`CCN(CC)Cc1ccc(C2CC(=O)c3cc(OC)c(OC)cc3O2)cc1` (stereo not drawn) gave an IC50 [1] of 4.97 µM and an IC50 [2] of over 100 µM.

Work on `CCN(CC)Cc1cccc(C2CC(=O)c3cc(OC)c(OC)cc3O2)c1` (stereo not drawn) yielded an IC50 [1] of 172 µM and an IC50 [2] of over 100 µM.

`COc1cc2c(cc1OC)C(=O)CC(c1ccc(CN3CCCC3)cc1)O2` (stereo not drawn) was tested, and the IC50 [1] was 1.24 µM and the IC50 [2] was 68.2 µM.

Work on `COc1cc2c(cc1OC)C(=O)CC(c1cccc(CN3CCCC3)c1)O2` (stereo not drawn) yielded an IC50 [1] of 5.36 µM and an IC50 [2] of over 100 µM.

Molecule `COc1cc2c(cc1OC)C(=O)CC(c1ccc(CN3CCCCC3)cc1)O2` (stereo not drawn) has an IC50 [1] of 0.248 µM and an IC50 [2] of 48 µM.

`CCN(C)Cc1ccc(-c2coc3cc(OC)c(OC)cc3c2=O)cc1` showed an IC50 [1] of 0.171 µM and an IC50 [2] of 61 µM.

In the case of `CCN(CC)Cc1ccc(-c2coc3cc(OC)c(OC)cc3c2=O)cc1`, the IC50 [1] is reported as 0.599 µM and the IC50 [2] is reported as over 100 µM.

`CCN(CC)Cc1cccc(-c2coc3cc(OC)c(OC)cc3c2=O)c1` gave an IC50 [1] of 0.56 µM and an IC50 [2] of over 100 µM.

For `COc1cc2occ(-c3ccc(CN4CCCC4)cc3)c(=O)c2cc1OC`, the IC50 [1] was 0.004 µM and the IC50 [2] was 18.3 µM.

Molecule `COc1cc2occ(-c3cccc(CN4CCCC4)c3)c(=O)c2cc1OC` has an IC50 [1] of 0.07 µM and an IC50 [2] of over 100 µM.

Work on `COc1cc2occ(-c3ccc(CN4CCCCC4)cc3)c(=O)c2cc1OC` yielded an IC50 [1] of 0.068 µM and an IC50 [2] of over 100 µM.
